# Measured values published in ChEMBL document CHEMBL1126902, “Synthesis, chemical reactivity, and antitumor evaluation of congeners of carmethizole hydrochloride, an experimental "acylated vinylogous carbinolamine" tumor inhibitor” (J Med Chem, 1993).
# Legend:
# [1] = Percent increase in life span of dying mice tested in vivo at 87 mg/kg against ip implanted LOX amelanotic melanoma in mice (60-day survivors); assay type: functional; conditions: Mus musculus, 1440 h, route intraperitoneal
# Method in brief: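 Nude CD2F1 female mice were implanted ip with ascitic fluid containing ca. 1.7×10^6 LOX amelanotic melanoma cells. Drug was given ip on days 1, 5 and 9, starting 24 h after implantation, and dosed by exact body weight. Solutions or suspensions were made fresh daily in saline plus Tween 80. %ILS was calculated from the median day of death of dying mice versus controls, excluding 60-day survivors.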
# [2] = Change in tumor cell population in ip implanted LOX amelanotic melanoma in mice after administration of compound at 174 mg/kg; assay type: functional, Mus musculus; conditions: route intraperitoneal
# Method in brief: (§1)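 Female CD2F1 mice were implanted ip with ascitic fluid holding ca. 1.7×10^6 LOX cells. Dosing was ip on days 1, 5 and 9, starting 24 h after implantation, by exact body weight, as a solution or suspension in saline plus Tween 80, freshly prepared daily. KE is the net log change in viable tumor cells from start to end of treatment. Bracketed KE assumes Poisson survival, with 60-day survivors tumor-free.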
# [3] = Change in tumor cell population in ip implanted LOX amelanotic melanoma in mice after administration of compound at 87 mg/kg; assay type: functional, Mus musculus; conditions: route intraperitoneal; method in brief: as §1
# [4] = Percent increase in life span of dying mice tested in vivo at 43.5 mg/kg against ip implanted LOX amelanotic melanoma in mice (60-day survivors); assay type: functional; conditions: Mus musculus, 1440 h, route intraperitoneal
# Method in brief: (§2)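 Female CD2F1 mice implanted ip with ascitic fluid carrying ca. 1.7×10^6 LOX amelanotic melanoma cells. Drug given ip on days 1, 5 and 9, starting 24 h after implant, dosed by exact body weight; solutions or suspensions made fresh daily. %ILS is from the median day of death of dying mice versus controls, excluding 60-day survivors.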
# [5] = Change in tumor cell population in ip implanted LOX amelanotic melanoma in mice after administration of compound at 21.75 mg/kg; assay type: functional, Mus musculus; conditions: route intraperitoneal; method in brief: as §1
# [6] = Change in tumor cell population in ip implanted LOX amelanotic melanoma in mice after administration of compound at 43.5 mg/kg; assay type: functional, Mus musculus; conditions: route intraperitoneal; method in brief: as §1
# [7] = Percent increase in life span of dying mice tested in vivo at 174 mg/kg against ip implanted LOX amelanotic melanoma in mice (60-day survivors); assay type: functional; conditions: Mus musculus, 1440 h, route intraperitoneal; method in brief: as §2
# [8] = Percent increase in life span of dying mice tested in vivo at 21.75 mg/kg against ip implanted LOX amelanotic melanoma in mice (60-day survivors); assay type: functional; conditions: Mus musculus, 1440 h, route intraperitoneal; method in brief: as §2
# P388 [9] = assay: Change in tumor cell population in ip implanted P388 Leukemia in mice after administration of compound at 21.8 mg/kg; assay type: functional, Mus musculus; conditions: route intraperitoneal
# Method in brief: (§3)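 Female Portage-CD2F1 mice were inoculated ip with ascitic fluid holding ca. 5.2×10^6 P388 cells. Dosing was ip on days 1-5, starting 24 h after inoculation, by average body weight, as a solution or suspension in saline plus Tween 80. KE is the net log change in viable tumor cell population from start to end of the treatment period.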
# P388 [10] = assay: Change in tumor cell population in ip implanted P388 Leukemia in mice after administration of compound at 43.5 mg/kg; assay type: functional, Mus musculus; conditions: route intraperitoneal; method in brief: as §3
# P388 [11] = assay: Change in tumor cell population in ip implanted P388 Leukemia in mice after administration of compound at 87 mg/kg; assay type: functional, Mus musculus; conditions: route intraperitoneal
# Method in brief: (§4)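 P388 leukemia: ascitic fluid with ca. 5.2×10^6 cells inoculated ip into Portage-CD₂F₁ female mice. Drug given ip on days 1-5, starting 24 h after inoculation, dosed by average body weight. Vehicle was saline plus Tween 80, as a solution or suspension. KE = net log change in viable tumor cells from start to end of treatment.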
# P388 [12] = assay: Percent increase in life span of dying mice tested in vivo at 21.8 mg/kg against ip implanted P388 Leukemia in mice; assay type: functional; conditions: Mus musculus, route intraperitoneal
# Method in brief: (§5)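 Portage-CD2F1 female mice inoculated ip with ascitic fluid carrying ca. 5.2×10^6 P388 leukemia cells. Drug given ip daily on days 1-5, starting 24 h after inoculation, dosed by average body weight. %ILS is from the median day of death of dying mice versus controls.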
# P388 [13] = assay: Percent increase in life span of dying mice tested in vivo at 43.5 mg/kg against ip implanted P388 Leukemia in mice; assay type: functional; conditions: Mus musculus, route intraperitoneal; method in brief: as §5
# P388 [14] = assay: Percent increase in life span of dying mice tested in vivo at 87 mg/kg against ip implanted P388 Leukemia in mice; assay type: functional; conditions: Mus musculus, route intraperitoneal
# Method in brief: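 Portage-CD2F1 female mice were inoculated ip with ascitic fluid containing ca. 5.2×10^6 P388 leukemia cells. Drug was given ip daily on days 1-5, starting 24 h after inoculation, and dosed by average body weight. %ILS was calculated from the median day of death of dying mice versus controls.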
# P388 [15] = assay: Change in tumor cell population in ip implanted P388 Leukemia in mice after administration of compound at 10.9 mg/kg; assay type: functional, Mus musculus; conditions: route intraperitoneal; method in brief: as §3
# P388 [16] = assay: Percent increase in life span of dying mice tested in vivo at 10.9 mg/kg against ip implanted P388 Leukemia in mice; assay type: functional; conditions: Mus musculus, route intraperitoneal; method in brief: as §5
# A549 = assay: Concentration required to inhibit tumor growth in A549, human lung carcinoma (NSCLC) cell line; assay type: functional, cell-based
# Method in brief: (§6)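 Cells grown in RPMI 1640 with 5% fetal calf serum, 5% NuSerum IV and 20 mM HEPES, seeded and allowed to adhere overnight. Compound dissolved in RPMI-1640 plus HEPES and tested over a 5 log range (10 concentrations) for 72 h. Read-out by sulforhodamine B assay. Median-effect dose derived by nonlinear regression of the concentration-effect curve.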
# HT-29 = assay: Concentration required to inhibit tumor growth in HT29, human colon adenocarcinoma cell line; assay type: functional, cell-based; method in brief: as §6
# [17] = Percent increase in life span of dying mice tested in vivo at 50 mg/kg against ip implanted LOX amelanotic melanoma in mice (60-day survivors); assay type: functional; conditions: Mus musculus, 1440 h, route intraperitoneal; method in brief: as §2
# [18] = Change in tumor cell population in ip implanted LOX amelanotic melanoma in mice after administration of compound at 100 mg/kg; assay type: functional, Mus musculus; conditions: route intraperitoneal; method in brief: as §1
# [19] = Change in tumor cell population in ip implanted LOX amelanotic melanoma in mice after administration of compound at 50 mg/kg; assay type: functional, Mus musculus; conditions: route intraperitoneal; method in brief: as §1
# Mus musculus = assay: Change in tumor cell population in ip implanted LOX amelanotic melanoma in mice after administration of compound at 200 mg/kg; toxic; assay type: functional, organism-based; parameters: dose 200 mg/kg; method in brief: as §1
# [20] = Percent increase in life span of dying mice tested in vivo at 100 mg/kg against ip implanted LOX amelanotic melanoma in mice (60-day survivors); assay type: functional; conditions: Mus musculus, 1440 h, route intraperitoneal; method in brief: as §2
# [21] = Percent increase in life span of dying mice tested in vivo at 200 mg/kg against ip implanted LOX amelanotic melanoma in mice (60-day survivors); assay type: functional; conditions: Mus musculus, 1440 h, route intraperitoneal; method in brief: as §2
# [22] = Concentration required to inhibit tumor growth in […], human breast adenocarcinoma cell line; assay type: functional; method in brief: as §6
# P388 [23] = assay: Change in tumor cell population in ip implanted P388 Leukemia in mice after administration of compound at 25 mg/kg; assay type: functional, Mus musculus; conditions: route intraperitoneal; method in brief: as §3
# P388 [24] = assay: Change in tumor cell population in ip implanted P388 Leukemia in mice after administration of compound at 50 mg/kg; toxic; assay type: functional, organism-based; parameters: dose 50 mg/kg; conditions: Mus musculus; method in brief: as §4
# P388 [25] = assay: Percent increase in life span of dying mice tested in vivo at 25 mg/kg against ip implanted P388 Leukemia in mice; assay type: functional; conditions: Mus musculus, route intraperitoneal; method in brief: as §5
# P388 [26] = assay: Percent increase in life span of dying mice tested in vivo at 50 mg/kg against ip implanted P388 Leukemia in mice; assay type: functional; conditions: Mus musculus, route intraperitoneal; method in brief: as §5
# P388 [27] = assay: Change in tumor cell population in ip implanted P388 Leukemia in mice after administration of compound at 100 mg/kg; toxic; assay type: functional, organism-based; parameters: dose 100 mg/kg; conditions: Mus musculus; method in brief: as §3
# P388 [28] = assay: Change in tumor cell population in ip implanted P388 Leukemia in mice after administration of compound at 12.5 mg/kg; assay type: functional, Mus musculus; conditions: route intraperitoneal; method in brief: as §3
# P388 [29] = assay: Percent increase in life span of dying mice tested in vivo at 100 mg/kg against ip implanted P388 Leukemia in mice; assay type: functional; conditions: Mus musculus, route intraperitoneal; method in brief: as §5
# [30] = Concentration required to inhibit tumor growth in PSN-1, human pancreatic carcinoma cell line; assay type: functional
# Method in brief: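 PSN-1 pancreatic carcinoma cells exposed to compound dissolved in RPMI-1640 plus HEPES at its maximum soluble concentration for 72 h. Read-out by sulforhodamine B colorimetric assay.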
# P388 [31] = assay: Percent increase in life span of dying mice tested in vivo at 12.5 mg/kg against ip implanted P388 Leukemia in mice; assay type: functional; conditions: Mus musculus, route intraperitoneal; method in brief: as §5
# L1210 (Mus musculus) = assay: Concentration required to inhibit tumor growth in L1210, murine lymphocytic leukemia cell line
# [32] = system: LOX amelanotic melanoma (human); assay: Change in tumor cell population in ip implanted LOX amelanotic melanoma in mice after administration of compound at 25 mg/kg; conditions: route intraperitoneal
# [33] = system: LOX amelanotic melanoma (human); assay: Percent increase in life span of dying mice tested in vivo at 25 mg/kg against ip implanted LOX amelanotic melanoma in mice (60-day survivors); conditions: Mus musculus, 1440 h
smiles,measurement,setting,value
CCSc1nc(COC(=O)NC)c(COC(=O)NC)n1C,ILS at 87 mg/kg,[1],85%
same,KE,[2],-2.5
same,KE,[3],-2.1
same,ILS at 43.5 mg/kg,[4],52%
same,KE,[5],-0.2
same,KE,[6],-0.5
same,ILS at 174 mg/kg,[7],95%
same,ILS at 21.75 mg/kg,[8],44%
same,KE,P388 [9],-1.3
same,KE,P388 [10],-1.9
same,KE,P388 [11],-4.3
same,ILS at 21.8 mg/kg,P388 [12],56%
same,ILS at 43.5 mg/kg,P388 [13],64%
same,ILS at 87 mg/kg,P388 [14],99%
same,KE,P388 [15],-0.6
same,ILS at 10.9 mg/kg,P388 [16],47%
CNC(=O)OCc1nc(SC)n(C)c1COC(=O)NC,IC50,A549,218 µM
same,IC50,"HT-29; Homo sapiens, HT-29",162 µM
same,IC50,HT-29; ht-29,108 µM
same,ILS at 50 mg/kg,[17],117%
same,KE,[18],-4
same,KE,[19],-2.9
same,KE,Mus musculus,Toxic
same,ILS at 100 mg/kg,[20],143%
same,ILS at 200 mg/kg,[21],-24%
same,IC50,[22],347 µM
same,KE,P388 [23],-4.1
same,KE,P388 [24],Toxic
same,ILS at 25 mg/kg,P388 [25],96%
same,ILS at 50 mg/kg,P388 [26],17%
same,KE,P388 [27],Toxic
same,KE,P388 [28],-1.5
same,ILS at 100 mg/kg,P388 [29],-34%
same,IC50,[30],110 µM
same,ILS at 12.5 mg/kg,P388 [31],59%
same,IC50,L1210 (Mus musculus),4.3 µM
same,KE,[32],0.3
same,ILS at 25 mg/kg,[33],34%
